Assay results reported in PMC6811854 (ACS Omega, 2019).

Key:
Neuro2A cells [1] = assay: Neurite outgrowth assay; assay type: cell-based, mouse; details: for optimum neuritogenic concentration: average neurite length; for neurite outgrowth promotion compared to no inhibitor (vehicle): differentiated Neuro2A cells, 48 h post-treatment, 10, 1, 0.1, 0.01 μM
Zebrafish = assay: Social interaction test in chronic unpredictable stress; assay type: in vivo, Zebrafish (Danio rerio); details: intraperitoneal
How it was run: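 Adult zebrafish were held at 28 ± 2 °C on a 14/10 h light/dark cycle. They then had 7 days of chronic unpredictable stress, two varied stressors daily (restraint, 33/23 °C, isolation, crowding, predator, chasing, alarm pheromone, etc.). Test compound was given at 10, 25 or 50 mg/kg, with fluoxetine 15 mg/kg as reference. Each fish then spent 120 s with an unfamiliar pink zebrafish target. Video was scored manually for latency, interaction time and freezing; n = 15.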

Neuro2A cells [2] = assay: Cell viability assay; assay type: cell-based, mouse; details: 10 μM, 72 h, MTT assay
How it was run: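 Neuro2A cells were kept in DMEM/10% FBS with supplements at 37 °C, 5% CO2, and seeded at 10 000 cells/cm2. After 24 h they were differentiated in 1% FBS and exposed to compounds (10, 1.0, 0.1 μM) for 72 h. MTT was added for 2 h at 37 °C, formazan was dissolved in DMSO and absorbance read at 562 nm. Viability is given relative to vehicle.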

Neuro2A cells [3] = assay: Immunoblot of acetylated H3, H4 and tubulin in Neuro2A cells; assay type: cell-based, mouse; details: 1 μM, compared to vehicle
How it was run: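 Neuro2A cells were exposed to compound or vehicle and harvested in Laemmli buffer; protein was assayed by amido black. Equal protein went on 12% SDS-PAGE, then PVDF transfer. Primaries ran overnight at 4 °C and secondaries 2 h at room temperature, with chemiluminescent detection. Acetylated H3, H4 and tubulin were quantified and compared with vehicle by Student's t-test.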

[4] = system: HDAC8 (class I), HDAC4 (class IIa), HDAC6 (class IIb); assay: HDACi selectivity assay; assay type: biochemical, Human; details: enzymes immunoprecipitated from HeLA cells; 10, 1, 0.1, 0.01, 0.001 μM
[5] = BBB crossing: TLC detection in Zebrafish brain extract; assay type: in vivo; details: 25 mg/kg, intraperitoneal injection
How it was run: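 Adult zebrafish were dosed with 25 mg/kg test compound or DMSO vehicle. Fish were anaesthetised on ice, and the whole brain was removed and freeze-dried in liquid nitrogen. Brains were ground in HPLC-grade ethyl acetate, sonicated, centrifuged (10 000 rpm, 20 min) and left 20 min to separate the extract. Compound in the extract was detected by TLC.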

[6] = compound 5 at 50 mg dose, vs vehicle-treated group

Row | SMILES | neurite growth activity and viability above the optimum neuritogenic concentration (Neuro2A cells [1]; Neuro2A cells) | optimum neuritogenic concentration (Neuro2A cells [1]; Neuro2A cells) [µM] | neurite outgrowth promotion compared to no inhibitor (vehicle) (Neuro2A cells [1]) | further results
1 | O=C(CCCCC(=NO)c1ccc2c(c1)c1ccccc1n2Cc1ccccc1)NO [Compound 6, 6-(9-Benzyl-9H-carbazol-3-yl)-N-hydroxy-6-(hydroxyimino)hexanamide] | reduced neurite growth activity and viability | 0.01 | significantly more neurite outgrowth promotion | –
2 | O=C(CCCCCCC(=NO)c1ccc2c(c1)c1ccccc1n2Cc1ccccc1)NO [Compound 7, 8-(9-Benzyl-9H-carbazol-3-yl)-N-hydroxy-8-(hydroxyimino)octanamide] | reduced neurite growth activity and viability | 0.1 | significantly more neurite outgrowth promotion | –
3 | O=C(CCCC(=NO)n1c2ccccc2c2ccccc21)NO [Compound 10, 5-(9H-Carbazol-9-yl)-N-hydroxy-5-(hydroxyimino)pentanamide] | reduced neurite growth activity and viability | 0.1 | significantly more neurite outgrowth promotion | –
4 | CNCCC(Oc1ccc(C(F)(F)F)cc1)c1ccccc1 (stereo not drawn) [fluoxetine, reference compound] | – | – | – | freezing duration (social interaction test) (Zebrafish; compound 5 (10, 25, 50 mg/kg tested), fluoxetine 15 mg/kg): trend of decreased freezing duration
5 | CN1CCc2c(c3ccccc3n2Cc2ccc(C(=O)NO)cc2)C1 [tubastatin-A, reference compound] | reduced neurite growth activity and viability | 10 | significantly more neurite outgrowth promotion | –
6 | O=C(CCCCCCCc1ccc2[nH]c3ccccc3c2c1)NO [Compound 5, 8-(9H-Carbazol-3-yl)-N-hydroxyoctanamide] | reduced neurite growth activity and viability | 1 | significantly more neurite outgrowth promotion | neurite outgrowth compared to vorinostat and tubastatin-A (Neuro2A cells [1]; Neuro2A cells, at optimum neuritogenic concentrations): remarkably more neurite outgrowth; cell viability (cytotoxicity) (Neuro2A cells [2]): does not show any observable toxicity; acetylated H3 (Neuro2A cells [3]): significant increase; acetylated H4 (Neuro2A cells [3]): significant increase; acetylated tubulin (Neuro2A cells [3]): significant increase; latency to social interaction (Zebrafish; [6]): not at 50 mg dose; total time spent in interaction zone (Zebrafish; [6]): not at 50 mg dose; HDAC class selectivity [4]: selectivity for class II (class IIa-HDAC4 and class IIb- HDAC6) over class I (HDAC8); crossing of the blood-brain barrier (detection in brain extract by TLC) [5]: crossing the BBB
7 | O=C(CCCCC(=NO)n1c2ccccc2c2ccccc21)NO [Compound 11, 6-(9H-Carbazol-9-yl)-N-hydroxy-6-(hydroxyimino)hexanamide] | reduced neurite growth activity and viability | 0.1 | significantly more neurite outgrowth promotion | –
8 | O=C(CCCCCc1ccc2c(c1)c1ccccc1n2Cc1ccccc1)NO [Compound 4, 6-(9-Benzyl-9H-carbazol-3-yl)-N-hydroxyhexanamide] | reduced neurite growth activity and viability | 0.1 | significantly more neurite outgrowth promotion | –
9 | O=C(CCCCCCC(=O)Nc1ccccc1)NO [vorinostat, suberoylanilide hydroxamic acid, reference compound] | reduced neurite growth activity and viability | 1 | – | –
10 | O=C(CCCCc1ccc2c(c1)c1ccccc1n2CC(=O)NO)NO [Compound 8, N-hydroxy-5-(9-(2-(hydroxyamino)-2-oxoethyl)-9H-carbazol-3-yl)pentanamide] | reduced neurite growth activity and viability | 0.1 | significantly more neurite outgrowth promotion | –
